Laboratory results reported in ChEMBL document CHEMBL1128434, “Gonadotropin-releasing hormone antagonists: novel members of the azaline B family” (1995).

Columns and labels:
Rattus norvegicus [1] = species on record: Rattus norvegicus; experiment: Effect in the anti ovulatory assay (AOA) in rats expressed as no. of rats ovulating/No of rats treated at 2.5 mg; 4/8; format: functional
Rattus norvegicus [2] = species on record: Rattus norvegicus; experiment: Effect in the anti ovulatory assay (AOA) in rats expressed as no. of rats ovulating/No of rats treated at 1.0 mg; 5/5; format: functional
[3] = molecular target: T1, Gonadotropin-releasing hormone receptor (Rattus norvegicus) (UniProt P30969); experiment: In vitro potency to inhibit GnRH-mediated LH secretion by cultured pituitary cells relative to [Ac-delta-Pro1,DFpa2,DTrp36]GnRH.; format: functional, cell-based; conditions: Pituitary gland cell
T1 sequence (whole entry): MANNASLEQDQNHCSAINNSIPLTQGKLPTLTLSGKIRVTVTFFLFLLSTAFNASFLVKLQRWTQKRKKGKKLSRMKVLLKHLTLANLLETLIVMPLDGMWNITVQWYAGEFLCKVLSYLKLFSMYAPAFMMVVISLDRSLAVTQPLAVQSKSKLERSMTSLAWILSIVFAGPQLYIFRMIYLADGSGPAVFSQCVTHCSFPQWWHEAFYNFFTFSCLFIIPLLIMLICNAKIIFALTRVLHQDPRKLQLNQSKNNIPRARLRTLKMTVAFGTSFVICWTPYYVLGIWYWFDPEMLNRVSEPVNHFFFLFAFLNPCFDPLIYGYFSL
Summary of the method: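 Dispersed rat pituitary cells in culture; antagonist inhibition of GnRH-stimulated LH secretion. Potency expressed relative to standard antagonist [Ac-Δ3Pro1,D4FPhe2,DTrp3,6]GnRH taken as 1.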

Rattus norvegicus [4] = species on record: Rattus norvegicus; experiment: Effect in the anti ovulatory assay (AOA) in rats expressed as no. of rats ovulating/No of rats treated at 1.0 mg; 2/10; format: functional
Rattus norvegicus [5] = species on record: Rattus norvegicus; experiment: Duration of action measured using castrated male rat assay to inhibit luteinizing hormone release.; fully active at 48 hr but not at 72 hr; format: functional
Rattus norvegicus [6] = species on record: Rattus norvegicus; experiment: Effect in the anti ovulatory assay (AOA) in rats expressed as no. of rats ovulating/No of rats treated at 0.5 mg; 6/6; format: functional
Rattus norvegicus [7] = species on record: Rattus norvegicus; experiment: Effect in the anti ovulatory assay (AOA) in rats expressed as no. of rats ovulating/No of rats treated at 2.5 mg; 2/7; format: functional
Rattus norvegicus [8] = species on record: Rattus norvegicus; experiment: Effect in the anti ovulatory assay (AOA) in rats expressed as no. of rats ovulating/No of rats treated at 0.5 mg; 8/8; format: functional
Rattus norvegicus [9] = species on record: Rattus norvegicus; experiment: Effect in the anti ovulatory assay (AOA) in rats expressed as no. of rats ovulating/No of rats treated at 1.0 mg; 4/8; format: functional
Rattus norvegicus [10] = species on record: Rattus norvegicus; experiment: Effect in the anti ovulatory assay (AOA) in rats expressed as no. of rats ovulating/No of rats treated at 25 mg; 2/8; format: functional
Rattus norvegicus [11] = species on record: Rattus norvegicus; experiment: Effect in the anti ovulatory assay (AOA) in rats expressed as no. of rats ovulating/No of rats treated at 100 mg; 0/4; format: functional
Rattus norvegicus [12] = species on record: Rattus norvegicus; experiment: Effect in the anti ovulatory assay (AOA) in rats expressed as no. of rats ovulating/No of rats treated at 0.5 mg; 10/14; format: functional
Rattus norvegicus [13] = species on record: Rattus norvegicus; experiment: Effect in the anti ovulatory assay (AOA) in rats expressed as no. of rats ovulating/No of rats treated at 1.0 mg; 1/8; format: functional
[14] = molecular target: T1, Gonadotropin-releasing hormone receptor (Rattus norvegicus); experiment: Duration of action measured using castrated male rat assay to inhibit luteinizing hormone release.; fully active at 72 hr; format: functional
Rattus norvegicus [15] = species on record: Rattus norvegicus; experiment: Effect in the anti ovulatory assay (AOA) in rats expressed as no. of rats ovulating/No of rats treated at 1.0 mg; 3/11; format: functional
Rattus norvegicus [16] = species on record: Rattus norvegicus; experiment: Effect in the anti ovulatory assay (AOA) in rats expressed as no. of rats ovulating/No of rats treated at 0.5 mg; 4/4; format: functional

## CC(=O)N[C@H](Cc1ccc2ccccc2c1)C(=O)N[C@H](Cc1ccc(Cl)cc1)C(=O)N[C@H](Cc1cccnc1)C(=O)N[C@@H](CO)C(=O)N[C@@H](Cc1ccc(NC(=O)CCl)cc1)C(=O)N[C@H](Cc1ccc(NC(=O)CCl)cc1)C(=O)N[C@@H](CC(C)C)C(=O)N[C@@H](CCCCNC(C)C)C(=O)N1CCC[C@H]1C(=O)N[C@H](C)N
Rattus norvegicus [1]
  No. of rats ovulated: 4
Rattus norvegicus [2]
  No. of rats ovulated: 5

## CC(=O)N[C@H](Cc1ccc2ccccc2c1)C(=O)N[C@H](Cc1ccc(Cl)cc1)C(=O)N[C@H](Cc1cccnc1)C(=O)N[C@@H](CO)C(=O)N[C@@H](Cc1ccc(NC(=O)CCCCCNc2n[nH]c(N)n2)cc1)C(=O)N[C@H](Cc1ccc(NC(=O)CCCCCNc2n[nH]c(N)n2)cc1)C(=O)N[C@@H](CC(C)C)C(=O)N[C@@H](CCCCNC(C)C)C(=O)N1CCC[C@H]1C(=O)N[C@H](C)N
[3]
  Relative potency: 0.48
Rattus norvegicus [4]
  No. of rats ovulated: 2
Rattus norvegicus [5]
  Duration of action: 48 h
Rattus norvegicus [6]
  No. of rats ovulated: 6

## CC(=O)N[C@H](Cc1ccc2ccccc2c1)C(=O)N[C@H](Cc1ccc(Cl)cc1)C(=O)N[C@H](Cc1cccnc1)C(=O)N[C@@H](CO)C(=O)N(C)[C@@H](Cc1ccc(O)cc1)C(=O)N[C@H](Cc1ccc(Nc2n[nH]c(N)n2)cc1)C(=O)N[C@@H](CC(C)C)C(=O)N[C@@H](CCCCNC(C)C)C(=O)N1CCC[C@H]1C(=O)N[C@H](C)N
Rattus norvegicus [7]
  No. of rats ovulated: 2

## CC(=O)N[C@H](Cc1ccc2ccccc2c1)C(=O)N[C@H](Cc1ccc(Cl)cc1)C(=O)N[C@H](Cc1cccnc1)C(=O)N[C@@H](CO)C(=O)N[C@@H](Cc1ccc(NC(=O)c2cnccn2)cc1)C(=O)N[C@H](Cc1ccc(NC(=O)c2cnccn2)cc1)C(=O)N[C@@H](CC(C)C)C(=O)N[C@@H](CCCCNC(C)C)C(=O)N1CCC[C@H]1C(=O)N[C@H](C)N
Rattus norvegicus [8]
  No. of rats ovulated: 8
Rattus norvegicus [9]
  No. of rats ovulated: 4

## CC[C@H](C)[C@H](NC(=O)[C@H](CC(C)C)NC(=O)[C@@H](Cc1ccc(Nc2n[nH]c(N)n2)cc1)NC(=O)[C@H](Cc1ccc(Nc2n[nH]c(N)n2)cc1)N(C)C(=O)[C@H](CO)NC(=O)[C@@H](Cc1cccnc1)NC(=O)[C@@H](Cc1ccc(Cl)cc1)NC(=O)[C@@H](Cc1ccc2ccccc2c1)NC(C)=O)C(=O)N1CCC[C@H]1C(=O)N[C@H](C)N
Rattus norvegicus [10]
  No. of rats ovulated: 2
Rattus norvegicus [11]
  No. of rats ovulated: 0

## CC(=O)N[C@H](Cc1ccc2ccccc2c1)C(=O)N[C@H](Cc1ccc(Cl)cc1)C(=O)N[C@H](Cc1cccnc1)C(=O)N[C@@H](CO)C(=O)N[C@@H](Cc1ccc(NC(=O)CCCNc2n[nH]c(N)n2)cc1)C(=O)N[C@H](Cc1ccc(NC(=O)CCCNc2n[nH]c(N)n2)cc1)C(=O)N[C@@H](CC(C)C)C(=O)N[C@@H](CCCCNC(C)C)C(=O)N1CCC[C@H]1C(=O)N[C@H](C)N
Rattus norvegicus [12]
  No. of rats ovulated: 10
[3]
  Relative potency: 0.21
Rattus norvegicus [13]
  No. of rats ovulated: 1
[14]
  Duration of action: 72 h

## CC(=O)N[C@H](Cc1cnc2ccccc2c1)C(=O)N[C@H](Cc1ccc(Cl)cc1)C(=O)N[C@H](Cc1cccnc1)C(=O)N[C@@H](CO)C(=O)N[C@@H](Cc1ccc(Nc2n[nH]c(N)n2)cc1)C(=O)N[C@H](Cc1ccc(Nc2n[nH]c(N)n2)cc1)C(=O)N[C@@H](CC(C)C)C(=O)N[C@@H](CCCCNC(C)C)C(=O)N1CCC[C@H]1C(=O)N[C@H](C)N
Rattus norvegicus [15]
  No. of rats ovulated: 3
Rattus norvegicus [16]
  No. of rats ovulated: 4
